Source: ChEMBL document CHEMBL4270666, “Development of Dihydrodibenzooxepine Peroxisome Proliferator-Activated Receptor (PPAR) Gamma Ligands of a Novel Binding Mode as Anticancer Agents: Effective Mimicry of Chiral Structures by Olefinic E/ Z-Isomers” (J Med Chem, 2018)
Calls of active or inactive are those of the source. No cut-off for these calls is given here.

Experiments:
Mus musculus = organism: Mus musculus; assay: Antidiabetic activity in db/db diabetic mouse model assessed as reduction in blood glucose levels relative to vehicle-treated control; assay type: functional; parameters: scale not given: the % may be the effect or the level left
[1] = molecular target: T1, Peroxisome proliferator-activated receptor gamma (Homo sapiens, UniProt P37231); assay: Transactivation of GAL4-fused human PPARgamma transfected in HEK293BENA cells after 24 hrs by steady glo-luciferase reporter gene assay; assay type: cell-based
T1 sequence (P37231 whole entry): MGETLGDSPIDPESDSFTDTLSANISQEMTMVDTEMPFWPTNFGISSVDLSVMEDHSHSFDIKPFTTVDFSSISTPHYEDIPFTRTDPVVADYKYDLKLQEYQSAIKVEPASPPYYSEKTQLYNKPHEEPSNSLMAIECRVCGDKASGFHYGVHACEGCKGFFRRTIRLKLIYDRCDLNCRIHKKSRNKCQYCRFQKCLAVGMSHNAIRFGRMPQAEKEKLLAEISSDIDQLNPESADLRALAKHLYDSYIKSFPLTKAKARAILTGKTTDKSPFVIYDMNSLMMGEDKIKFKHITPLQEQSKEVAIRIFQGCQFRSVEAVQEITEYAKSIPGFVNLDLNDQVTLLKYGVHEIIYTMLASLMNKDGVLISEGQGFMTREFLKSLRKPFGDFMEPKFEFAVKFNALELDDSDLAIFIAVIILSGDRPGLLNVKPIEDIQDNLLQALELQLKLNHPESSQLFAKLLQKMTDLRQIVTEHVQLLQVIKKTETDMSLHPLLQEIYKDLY

[2] = molecular target: T2, Peroxisome proliferator-activated receptor gamma (Homo sapiens) (UniProt P37231); assay: Agonist activity at PPARgamma in human MKN45 cells assessed as cell differentiation at 30 nM after 5 days by Hoechst 33342 staining-based assay relative to control
T2 sequence (whole entry): T1 sequence (P37231 whole entry)
How it was run: (§1)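 MKN45 cells grown in RPMI1640 with 10% FBS, penicillin/streptomycin, 37 °C, 5% CO2; seeded 2500 cells/well, exposed to compound (1-1000 nM, N = 3 per concentration) for 5 days. Hoechst 33342 nuclear stain, imaged; nuclear areas above 1,015.58 μm2 counted as aggregated clusters; aggregated-cluster area over total cell area gives aggregation rate, normalized to a reference agonist's maximum; EC50 at half-maximal activity.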

[3] = molecular target: T2, Peroxisome proliferator-activated receptor gamma (Homo sapiens); assay: Transactivation of PPARgamma in human MKN45 cells assessed as increase in angptl4 gene expression at 10 to 100 nM after 72 hrs by quantitative PCR analysis; assay type: cell-based
How it was run: (§2)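 MKN45 cells treated with compound for 72 h (N = 3 per concentration); cells washed in cold PBS, total RNA isolated, transcript levels measured by quantitative PCR and corrected to GAPDH; fold-induction expressed relative to control/baseline.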

[4] = molecular target: T2, Peroxisome proliferator-activated receptor gamma (Homo sapiens); assay: Transactivation of PPARgamma in human MKN45 cells assessed as increase in adfp gene expression at 10 to 100 nM after 72 hrs by quantitative PCR analysis; assay type: cell-based; how it was run: as §2
[5] = molecular target: T2, Peroxisome proliferator-activated receptor gamma (Homo sapiens); assay: Agonist activity at PPARgamma in human MKN45 cells assessed as cell differentiation at 100 nM after 5 days by Hoechst 33342 staining-based assay; how it was run: as §1
[6] = molecular target: T2, Peroxisome proliferator-activated receptor gamma (Homo sapiens); assay: Transactivation of PPARgamma in human MKN45 cells assessed as decrease in vimentin gene expression at 10 to 100 nM after 72 hrs by quantitative PCR analysis; assay type: cell-based; how it was run: as §2
[7] = molecular target: T1, Peroxisome proliferator-activated receptor gamma; assay: Transactivation of PPARgamma (unknown origin) transfected in human DRO cells after 24 hrs by dual luciferase reporter gene assay; assay type: cell-based
[8] = Inhibition of cologenic growth of human DRO cells at 1 nM after 2 weeks by soft agar assay relative to control; assay type: functional; conditions: 336 h

| Compound | EC50 [1] | also measured |
| --- | --- | --- |
| O=S(=O)(Nc1cc(Cl)c(Oc2cnc3ccccc3c2)c(Cl)c1)c1ccc(Cl)cc1Cl [INT131] |  | Activity (Mus musculus): 60% |
| CCCc1nc2c(NS(C)(=O)=O)cccc2n1Cc1ccc2c(c1)COc1ccccc1/C2=C(\C)c1noc(=O)[nH]1 | 166 nM |  |
| CCCc1nc2c(C)cccc2n1Cc1ccc2c(c1)COc1ccccc1/C2=C(\C)c1noc(=O)[nH]1 |  | Activity [2]: 94%; Activity [3]: Active; Activity [4]: Active; Activity [5]: Active; Activity [6]: Active |
| CCc1nc2c(C)cc(C)nc2n1Cc1ccc2c(c1)CCc1ccccc1/C2=C(\C)c1noc(=O)[nH]1 | 177 nM |  |
| Cc1cc(Oc2ccc3nc(COc4ccc(CC5SC(=O)NC5=O)cc4)n(C)c3c2)cc(C)c1N (configuration not stated) [EFATUTAZONE] |  | EC50 [7]: 1 nM; inhibition at 0.001 µM [8]: 63% |
| CCCc1nc(-c2ccncc2)cn1Cc1ccc2c(c1)COc1ccccc1/C2=C(\C)c1noc(=O)[nH]1 | 593 nM |  |
| CCCCCS(=O)(=O)NC(=O)c1ccc2nc(C)n(Cc3ccc(Cl)cc3Cl)c2c1 [ATX08-001] | 163 nM |  |

More lines, in order of falling EC50 [1], values ahead:

| EC50 [1] | Compound | also measured |
| --- | --- | --- |
| 151 nM | CCCc1nc(-c2ccccc2)cn1Cc1ccc2c(c1)COc1ccccc1/C2=C(\C)c1noc(=O)[nH]1 |  |
| 84 nM | CCc1nc2c(C)cc(C)nc2n1Cc1ccc2c(c1)COc1ccccc1/C2=C(\C)c1noc(=O)[nH]1 |  |
| 57 nM | CCCc1nc2c(C(=O)NCCO)cccc2n1Cc1ccc2c(c1)COc1ccccc1/C2=C(\C)c1noc(=O)[nH]1 |  |
| 33 nM | CCCc1nc2c(CO)cccc2n1Cc1ccc2c(c1)COc1ccccc1/C2=C(\C)c1noc(=O)[nH]1 |  |
| 2.7 nM | CCCc1nc2ccccc2n1Cc1ccc2c(c1)COc1ccccc1/C2=C(\C)c1noc(=O)[nH]1 |  |
